# Reference: ChEMBL document CHEMBL1142158, “Antibacterial activity and mechanism of action of a novel anilinouracil-fluoroquinolone hybrid compound” (Antimicrob Agents Chemother, 2007)
# Activity calls are given as the source filed them. The calls are words filed in the database; no cut-off is given here.
# Legend:
# [1] = Inhibition of Bacillus subtilis gyrase
# [2] = Inhibition of Bacillus subtilis topoisomerase 4
# Staphylococcus aureus [3] = test: Antibacterial activity against Staphylococcus aureus Smith in presence of 10% FCS; assay type: functional
# Streptococcus pneumoniae [4] = test: Antibacterial activity against penicillin-resistant Streptococcus pneumoniae 700674; assay type: functional
# How it was run: (§1)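 Streptococci tested by CLSI broth microdilution in Mueller-Hinton broth with 5% defibrinated horse blood, log-phase inoculum at 1 x 10^5 CFU/ml. Incubated 37°C with shaking, 16 to 20 h, in 5% humidified CO2. Compounds at 1% DMSO final. MIC is the lowest concentration without growth by OD600. Quadruplicate; highest MIC reported.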
# Staphylococcus aureus [5] = test: Antibacterial activity against mupirocin-resistant Staphylococcus aureus 777; assay type: functional
# How it was run: (§2)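 Broth microdilution per CLSI with modified incubation. Log-phase cultures in cation-adjusted Mueller-Hinton broth, seeded at 1 x 10^5 CFU/ml. Compounds from DMSO stocks, 1% DMSO final. Incubated 37°C, 16 to 20 h, shaken. Growth read as OD600. MIC is the lowest concentration with no apparent growth. Run in quadruplicate; highest value reported.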
# Staphylococcus aureus [6] = test: Antibacterial activity against methicillin-resistant Staphylococcus aureus B42876; assay type: functional; how it was run: as §2
# Enterococcus faecium [7] = test: Antibacterial activity against vancomycin-resistant Enterococcus faecium B42762; assay type: functional; how it was run: as §2
# Staphylococcus aureus [8] = test: Antibacterial activity against HB-EMAU-resistant and ciprofloxacin-resistant Staphylococcus aureus Smith; assay type: functional; how it was run: as §2
# Enterococcus faecalis [9] = test: Antibacterial activity against vancomycin-resistant Enterococcus faecalis 51575; assay type: functional; how it was run: as §2
# Bacillus thuringiensis [10] = test: Antibacterial activity against Bacillus thuringiensis 10792; assay type: functional
# Pseudomonas aeruginosa = test: Antibacterial activity against Pseudomonas aeruginosa 27853; assay type: functional
# Staphylococcus aureus [11] = test: Antibacterial activity against methicillin-resistant Staphylococcus aureus 1094; assay type: functional; how it was run: as §2
# Enterococcus faecium [12] = test: Antibacterial activity against Enterococcus faecium 19434; assay type: functional; how it was run: as §2
# Bacillus subtilis [13] = test: Antibacterial activity against Bacillus subtilis BD54; assay type: functional
# Staphylococcus aureus [14] = test: Antibacterial activity against Staphylococcus aureus 25923; assay type: functional; how it was run: as §2
# Enterococcus faecalis [15] = test: Antibacterial activity against Enterococcus faecalis 29212; assay type: functional; how it was run: as §2
# Bacillus subtilis [16] = test: Inhibition of RNA synthesis in Bacillus subtilis BD54; assay type: functional, organism-based
# How it was run: (§3)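 B. subtilis BD54 grown to log phase in C plus 50 medium; compound in DMSO added with [8-3H]adenine at time zero, at 5x or 1x MIC; samples over time. DNA = alkali-insensitive TCA-insoluble label; RNA = total TCA-insoluble minus DNA. Effect judged against diluent-control incorporation.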
# Bacillus cereus [17] = test: Antibacterial activity against Bacillus cereus 4342; assay type: functional
# Staphylococcus aureus [18] = test: Antibacterial activity against Staphylococcus aureus 1081; assay type: functional; how it was run: as §2
# Bacillus subtilis [19] = test: Inhibition of DNA synthesis in Bacillus subtilis BD54; assay type: functional, organism-based; how it was run: as §3
# Enterococcus faecalis [20] = test: Antibacterial activity against vancomycin-resistant Enterococcus faecalis 51299; assay type: functional; how it was run: as §2
# Escherichia coli [21] = test: Antibacterial activity against ciprofloxacin-resistant Escherichia coli XL1-Blue; assay type: functional; how it was run: as §2
# Staphylococcus aureus [22] = test: Antibacterial activity against Staphylococcus aureus Smith 13709; assay type: functional; how it was run: as §2
# Streptococcus pneumoniae [23] = test: Antibacterial activity against penicillin-resistant Streptococcus pneumoniae 700673; assay type: functional; how it was run: as §1
# Streptococcus pneumoniae [24] = test: Antibacterial activity against penicillin-resistant Streptococcus pneumoniae 700670; assay type: functional; how it was run: as §1
# Streptococcus pyogenes = test: Antibacterial activity against Streptococcus pyogenes 12344; assay type: functional
# Staphylococcus aureus [25] = test: Antibacterial activity against ciprofloxacin-resistant Staphylococcus aureus Smith; assay type: functional; how it was run: as §2
# Enterococcus faecium [26] = test: Antibacterial activity against vancomycin-resistant Enterococcus faecium 1644; assay type: functional; how it was run: as §2
# Staphylococcus aureus [27] = test: Antibacterial activity against methicillin-resistant Staphylococcus aureus 1132; assay type: functional; how it was run: as §2
# Staphylococcus aureus [28] = test: Antibacterial activity against HB-EMAU-resistant Staphylococcus aureus Smith; assay type: functional; how it was run: as §2
# Enterococcus faecalis [29] = test: Antibacterial activity against vancomycin-resistant Enterococcus faecalis 700802; assay type: functional; how it was run: as §2
# [30] = Cytotoxicity against human MRC5 cells; assay type: cell-based
# How it was run: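 MRC-5 human diploid fibroblasts, 4 x 10^3 cells per well, exposed to compound from DMSO stock (final 1%) in minimal essential medium with 10% fetal calf serum for 72 h at 37°C beside a DMSO-only control.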
# [31] = tested on: Stenotrophomonas maltophilia; test: Antibacterial activity against Stenotrophomonas maltophilia 13637; assay type: functional
# Streptococcus pneumoniae [32] = test: Antibacterial activity against penicillin-resistant Streptococcus pneumoniae 700677; assay type: functional; how it was run: as §1
# Streptococcus pneumoniae [33] = test: Antibacterial activity against Streptococcus pneumoniae 49619; assay type: functional; how it was run: as §1
# Enterococcus faecium [34] = test: Antibacterial activity against vancomycin and linezolid-resistant Enterococcus faecium F118; assay type: functional; how it was run: as §2
# [35] = biological target: T1, DNA polymerase subunit gamma-1 (Homo sapiens, UniProt P54098); test: Inhibition of human DNA polymerase gamma
# T1 sequence (P54098 whole entry): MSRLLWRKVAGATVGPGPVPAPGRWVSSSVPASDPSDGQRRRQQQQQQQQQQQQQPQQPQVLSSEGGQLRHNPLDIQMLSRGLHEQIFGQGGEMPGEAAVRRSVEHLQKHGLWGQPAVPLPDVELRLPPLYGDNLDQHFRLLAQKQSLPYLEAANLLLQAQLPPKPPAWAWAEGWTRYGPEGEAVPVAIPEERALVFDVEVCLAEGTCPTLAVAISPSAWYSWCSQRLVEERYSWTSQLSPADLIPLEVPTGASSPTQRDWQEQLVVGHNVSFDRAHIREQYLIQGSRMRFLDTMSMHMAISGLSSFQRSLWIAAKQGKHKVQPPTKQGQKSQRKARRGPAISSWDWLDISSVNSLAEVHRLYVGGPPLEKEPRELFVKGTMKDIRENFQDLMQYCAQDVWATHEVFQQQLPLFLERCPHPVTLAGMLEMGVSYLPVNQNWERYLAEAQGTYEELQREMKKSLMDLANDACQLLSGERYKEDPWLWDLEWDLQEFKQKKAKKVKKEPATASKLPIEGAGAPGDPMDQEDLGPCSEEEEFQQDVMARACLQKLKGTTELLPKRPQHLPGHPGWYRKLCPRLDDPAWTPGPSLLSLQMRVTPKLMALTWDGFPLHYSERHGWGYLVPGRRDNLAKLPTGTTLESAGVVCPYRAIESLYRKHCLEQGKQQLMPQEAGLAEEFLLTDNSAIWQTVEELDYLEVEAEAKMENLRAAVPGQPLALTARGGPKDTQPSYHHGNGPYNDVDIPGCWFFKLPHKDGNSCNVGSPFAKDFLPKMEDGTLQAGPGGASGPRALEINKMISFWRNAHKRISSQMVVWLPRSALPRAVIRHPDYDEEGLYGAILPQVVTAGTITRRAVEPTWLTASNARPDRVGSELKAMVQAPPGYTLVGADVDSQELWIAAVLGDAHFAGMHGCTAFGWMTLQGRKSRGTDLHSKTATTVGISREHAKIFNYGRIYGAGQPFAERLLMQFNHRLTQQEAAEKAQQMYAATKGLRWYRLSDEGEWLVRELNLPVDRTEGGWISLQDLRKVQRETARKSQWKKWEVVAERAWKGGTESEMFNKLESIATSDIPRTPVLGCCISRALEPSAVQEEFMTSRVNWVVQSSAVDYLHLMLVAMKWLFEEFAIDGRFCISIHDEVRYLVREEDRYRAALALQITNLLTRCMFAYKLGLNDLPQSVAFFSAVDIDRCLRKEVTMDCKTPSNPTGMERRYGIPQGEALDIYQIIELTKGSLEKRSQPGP
# How it was run: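 Calf thymus pol alpha or human pol gamma, 0.025 to 0.06 U, added to compound dilutions in reaction mixture; 25 min at 37°C; stopped with ice-cold 10% TCA/10 mM pyrophosphate; precipitated [3H]DNA collected on filters and counted. Ki values for dGTP-competitive inhibitors obtained by truncated assay lacking dGTP.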
# Staphylococcus aureus [36] = test: Antibacterial activity against mupirocin-sensitive Staphylococcus aureus 2529; assay type: functional
# Bacillus subtilis [37] = test: Inhibition of protein synthesis in Bacillus subtilis BD54; assay type: functional, organism-based
# How it was run: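 Log-phase B. subtilis BD54 in C plus 50 medium; compound in DMSO (5x or 1x MIC) and L-[4,5-3H]leucine added together at time zero; samples taken at intervals. Protein synthesis measured as TCA-precipitable radioactivity, compared with diluent-control incorporation.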
# Staphylococcus aureus [38] = test: Antibacterial activity against methicillin-resistant Staphylococcus aureus 1123; assay type: functional; how it was run: as §2
# Klebsiella pneumoniae = test: Antibacterial activity against Klebsiella pneumoniae 5657; assay type: functional
# Streptococcus pneumoniae [39] = test: Antibacterial activity against penicillin-resistant Streptococcus pneumoniae 700671; assay type: functional; how it was run: as §1
# Escherichia coli [40] = test: Antibacterial activity against Escherichia coli J53; assay type: functional
# Bacillus anthracis = test: Antibacterial activity against Bacillus anthracis Sterne; assay type: functional
# Bacillus cereus [41] = test: Antibacterial activity against Bacillus cereus 6464; assay type: functional
# Bacillus thuringiensis [42] = test: Antibacterial activity against Bacillus thuringiensis 33679; assay type: functional
compound,measurement,setting,value
CCn1cc(C(=O)O)c(=O)c2ccc(C)nc21 [NALIDIXIC ACID],IC50,[1],149 µM
same,IC50,[2],1090 µM
CCc1cc(Nc2cc(=O)n(CCCCO)c(=O)[nH]2)ccc1C,MIC,Staphylococcus aureus [3],20 µg/mL
same,MIC,Streptococcus pneumoniae [4],5 µg/mL
same,MIC,Staphylococcus aureus [5],10 µg/mL
same,MIC,Staphylococcus aureus [6],5 µg/mL
same,MIC,Enterococcus faecium [7],5 µg/mL
same,MIC,Staphylococcus aureus [8],> 80 µg/mL
same,MIC,Enterococcus faecalis [9],5 µg/mL
same,MIC,Bacillus thuringiensis [10],1.25 µg/mL
same,MIC,Pseudomonas aeruginosa,> 80 µg/mL
same,MIC,Staphylococcus aureus [11],5 µg/mL
same,IC50,[1],> 500 µM
same,MIC,Enterococcus faecium [12],5 µg/mL
same,MIC,Bacillus subtilis [13],1.25 µg/mL
same,MIC,Staphylococcus aureus [14],5 µg/mL
same,MIC,Enterococcus faecalis [15],5 µg/mL
same,Activity,Bacillus subtilis [16],inactive
same,MIC,Bacillus cereus [17],1.25 µg/mL
same,MIC,Staphylococcus aureus [18],5 µg/mL
same,Activity,Bacillus subtilis [19],Active
same,MIC,Enterococcus faecalis [20],5 µg/mL
same,MIC,Escherichia coli [21],> 80 µg/mL
same,MIC,Staphylococcus aureus [22],5 µg/mL
same,MIC,Streptococcus pneumoniae [23],2.5 µg/mL
same,MIC,Streptococcus pneumoniae [24],5 µg/mL
same,MIC,Streptococcus pyogenes,1.25 µg/mL
same,MIC,Staphylococcus aureus [25],5 µg/mL
same,MIC,Enterococcus faecium [26],2.5 µg/mL
same,MIC,Staphylococcus aureus [27],5 µg/mL
same,MIC,Staphylococcus aureus [28],> 80 µg/mL
same,MIC,Enterococcus faecalis [29],5 µg/mL
same,CC50,[30],46 µg/mL
same,MIC,[31],> 80 µg/mL
same,MIC,Streptococcus pneumoniae [32],2.5 µg/mL
same,IC50,[2],> 500 µM
same,MIC,Streptococcus pneumoniae [33],2.5 µg/mL
same,MIC,Enterococcus faecium [34],10 µg/mL
same,Ki,[35],> 1010 µM
same,MIC,Staphylococcus aureus [36],20 µg/mL
same,Activity,Bacillus subtilis [37],inactive
same,MIC,Staphylococcus aureus [38],5 µg/mL
same,MIC,Klebsiella pneumoniae,> 80 µg/mL
same,MIC,Streptococcus pneumoniae [39],2.5 µg/mL
same,MIC,Escherichia coli [40],> 80 µg/mL
same,MIC,Bacillus anthracis,2.5 µg/mL
same,MIC,Bacillus cereus [41],1.25 µg/mL
same,MIC,Bacillus thuringiensis [42],2.5 µg/mL
